STAT3 activator – STAT3 signaling activation; U3A cells, IL-6 STAT3-luciferase reporter, luminescence; 100% = signal with IL-6 EC80 alone; activation (% of control), % at 5.6 µM; 190,000 tested, 0.91% active;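 active means activation above the screen-wide mean of compound activation plus 3 SD, cut at about 130% in these data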;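 further: 0% = background luminescence of wells with medium and substrate only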
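Material: STAT3-luciferase reporter U3A cells. Controls: IL-6-treated wells, 100% activation. Read-out: % activation versus median of IL-6-stimulated wells. Probe or stimulus: IL-6 stimulus at 33 ng/mL final. Timing: compound 1 h, then IL-6 6 h at 37 °C. Signal: reporter luminescence signal.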
APP 5'UTR act – activates APP 5'UTR luciferase reporter; 190,000 tested, 1% active; activation, % at 2 µM; SH-SY5Y APP 5'UTR luciferase reporter, luminescence; zero percent = DMSO vehicle wells;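 active means activation above a set limit, based on mean plus 3 SD of controls, cut at about 140% in these data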
STAT1 activator – STAT1 signaling activation; NIH 3T3 STAT1-luciferase reporter, IFN-gamma, luminescence; 100% = IFN-gamma alone, no compound; activation (% of control), % at 5.5 µM; 200,000 tested, 2.6% active; AID 932;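 active means activation above the screen-wide mean activation plus 3 SD, cut at about 130% in these data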;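 further: raw ratio to IFN-gamma control signal so 100% means no change and 0% no light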
STAT3 inh-1 – STAT3 signaling inhibition; U3A cells, IL-6 STAT3-luciferase reporter, luminescence; host cell line lacks STAT1; inhibition, % at 5.5 µM; 190,000 tested, 0.89% active; AID 862;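 active means inhibition above the mean inhibition across all screened compounds plus 3 SD, cut at about 44% in these data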;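 further: 0% = DMSO only wells and 100% = 100 µM nifuroxazide control wells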
STAT1 inh – STAT1 signaling inhibition | 200,000 tested, 0.35% active | inhibition, % at 5.5 µM | NIH 3T3 STAT1-luciferase reporter, IFN-gamma, luminescence;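 active means inhibition above a set limit, the mean inhibition across all tested compounds plus 3 SD, cut at about 34% in these data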;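 further: 0% = IFN-gamma with DMSO and 100% = IFN-gamma with 300 µM nifuroxazide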
NF-kB expr up – NF-kB expression increase, human neuronal cells; fold change at 12.5 µM; AID 1239; NF-kB reporter expression; stronger effect = higher value; 190,000 tested, 1.6% active; in the data active means fold change above about 3.3
STAT3 inh-2 – STAT3 inhibition, confirmation assay | shares compounds with STAT3 inh-1 | U3A cells, IL-6 STAT3 luciferase reporter, luminescence; cell line lacks STAT1 | inhibition, % at 5.7 µM | 1,200 tested, 45% active | AID 1265;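 active means inhibition above the hit cutoff computed for the primary STAT3 screen, cut at about 44% in these data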;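 further: 0% = IL-6 plus DMSO and 100% = IL-6 plus nifuroxazide control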
NFkB inh STAT3ct – counter-screen for STAT3 inhibitors: NF-kappaB inhibition. 1,200 tested, 36% active. HEK293T NF-kB luciferase reporter, TNF-alpha induced. inhibition, % at 5.7 µM. shares compounds with STAT3 inh-1;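 active means inhibition above the mean of solvent-only control wells plus 3 SD, cutoff set per campaign, cut at about 13% in these data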;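 further: 0% = TNF-alpha with DMSO and 100% = TNF-alpha with MG high control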
STAT1 inh 2 – STAT1 inhibition in STAT3 inhibitor counter-screen | shares compounds with STAT3 inh-1 | NIH 3T3 STAT1-luciferase reporter, IFN-gamma induced, luminescence | inhibition, % at 5.7 µM | 1,200 tested, 27% active | AID 1317;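 active means inhibition above the mean plus 3 SD of solvent-only control wells, limit set per screening run, cut at about 16% in these data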;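 further: 0% = DMSO with IFN-gamma and 100% = nifuroxazide control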
An asterisk follows results filed as active; nt = no result shown. Rows were chosen to be rich in hits. Some 4.9% of all compounds tested hit in one or more screens of this group.

SMILES	STAT3 activator	APP 5'UTR act	STAT1 activator	STAT3 inh-1	STAT1 inh	NF-kB expr up	STAT3 inh-2	NFkB inh STAT3ct	STAT1 inh 2
Cc1ccc([N+](=O)[O-])c(NC2OC(CO)C(O)C2O)c1 (configuration not stated)	96.8	9.5	106.7	9.2	-9.7	0.98	nt	nt	nt
CC1CCN(c2nc3ccc(C(=O)N4CCN(Cc5ccc6c(c5)OCO6)CC4)cc3s2)CC1	64.8	56.7	119.7	49.2*	-21.8	1.62	25.6	-9.4	-49.4
Cc1nn2cc(-c3ccc(Cl)cc3)nc2s1	60.4	158.0*	118.3	52.5*	-20.1	7.97*	12.4	-34.9	-145.8
CSc1ccc(/C=N/n2c(C)nnc2C)cc1	101.0	-9.7	88.3	0.1	11.2	1.21	nt	nt	nt
CCC(=O)Oc1ccc(-c2nc(-c3cccnc3)no2)cc1	62.0	82.1	117.9	45.9*	-19.5	2.77	25.2	-15.6	-39.3
CCOc1cccc2cc(C(=O)Nc3nccs3)c(=O)oc12	101.5	-8.1	100.9	3.3	-0.9	1.94	nt	nt	nt
COc1ccc(-c2cc(C(F)(F)F)nc(S(C)(=O)=O)n2)cc1	96.3	10.7	72.1	1.5	30.2	2.11	nt	nt	nt
Cc1ccc(-c2nc(N)n(C(=O)Cc3ccccc3)n2)cc1	97.9	2.8	97.8	2.0	2.4	1.32	nt	nt	nt
Cc1cc(C=C2C(=O)c3ccccc3C2=O)c(C)n1C	111.0	98.9	96.5	-8.9	3.9	6.27*	nt	nt	nt
COc1ccc(-c2cc3nc(C)cc(NCCO)n3n2)cc1	76.2	-3.2	105.3	29.4	-5.8	1.87	nt	nt	nt
O=C(NC1CCN(Cc2ccccc2)CC1)c1ccc2c(c1)[nH]c(=O)n2Cc1ccc(F)cc1	63.2	-20.3	90.3	47.4*	9.3	0.82	51.1*	17.1*	8.4
CCn1cnc2cc(NCc3ccncc3)ccc21	98.9	7.0	106.9	2.7	-1.8	0.96	nt	nt	nt
CCOc1cc(/C=N/NC(=O)c2cccnc2)ccc1OC(=O)c1ccco1	99.3	-9.8	107.2	5.9	-9.9	1.14	nt	nt	nt
Clc1cccc(Cl)c1Cn1ccc(C2CC2)n1	99.0	52.1	121.2	3.0	-26.1	0.92	nt	nt	nt
O=C1c2ccccc2-c2nnc(-c3ccc(F)cc3)cc21	54.8	143.5*	114.6	55.8*	-14.9	4.45*	46.8*	18.7*	-13.5
CC1CCCCC1NS(=O)(=O)c1ccc(S(=O)(=O)NCc2ccncc2)cc1 (configuration not stated)	43.5	0.6	76.6	73.3*	25.8	0.79	48.1*	9.2	11.8
Cc1cc(C)c(S(=O)(=O)NCc2ccncc2)c(C)c1	38.1	-11.7	75.3	75.2*	26.6	0.74	73.7*	27.0*	23.3*
CCN(C(=O)c1ccc(C(C)(C)C)cc1)c1nnc(Cn2nnc3ccccc32)s1	27.3	-13.2	80.1	86.4*	21.7	0.55	84.5*	30.9*	15.0
Clc1ccc(-n2ncc3c(N4CCCCCC4)ncnc32)cc1	28.9	26.9	99.1	87.2*	1.9	0.23	70.9*	49.3*	12.3
Nc1cc(C(F)(F)F)ccc1Nc1ccccc1	85.2	2.9	78.4	23.4	22.0	1.25	nt	nt	nt
O=C(NC1=NCCS1)c1cc2ccccc2o1	50.3	127.2	96.0	63.6*	4.3	4.77*	27.3	-10.3	-72.3
Cc1cc(C)nc(Nc2n[nH]c(-c3ccccc3Br)n2)n1	87.2	-0.7	98.6	16.6	-1.3	1.4	nt	nt	nt
O=C(Nc1ccc(Cl)cc1)Nc1ccccc1C(=O)O	50.1	119.2	76.7	61.5*	24.7	4.55*	8.8	-4.4	-67.9
COc1ccc(NC(=O)c2cc3ccccn3n2)cc1	66.5	149.1*	120.5	45.7*	-22.6	5.98*	19.7	-29.3	-95.8

Screens deposited in PubChem BioAssay by several laboratories.
